Screening results: PubChem, several laboratories
A selection: hits, their analogues and other compounds. The true share with any hit is near 1.3%.
EP2 modulator = EP2 receptor modulators, cAMP readout, primary screen, cell-based, HTRF cAMP, PGE2 stimulation; actives 0.83% (n = 260,000); induction, % at 25 µM; AID 940, 2007; EP2-expressing cells, cAMP HTRF FRET, PGE2 co-stimulation;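 active = compounds whose cAMP rise, as percent of the full-agonist control response, exceeds 60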;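 also: rat C6 glioma line stably carrying human EP2 under a CMV promoter; the protocol text gives 20 µM as final concentration; 100% = response of wells given 1 µM PGE2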
JMJD2C inh = inhibitors of GASC-1 histone demethylase, primary screen, biochemical, fluorescence, DELFIA europium. Lysine-specific demethylase 4C (Homo sapiens), Q9H3R0. GST-JMJD2C(1-420) H3K9me3 demethylation. inhibition, % at 2.35 µM. actives 0.069% (n = 330,000);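 active = more than half of a compound's replicate wells show inhibition beyond 50%, single wells judged on their own value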;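 also: signal counts dimethyl H3K9 product captured on neutravidin plate; 0% = median of DMSO wells and 100% = 0.3 times that DMSO median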
Target sequence (Q9H3R0 1-420 limits assumed): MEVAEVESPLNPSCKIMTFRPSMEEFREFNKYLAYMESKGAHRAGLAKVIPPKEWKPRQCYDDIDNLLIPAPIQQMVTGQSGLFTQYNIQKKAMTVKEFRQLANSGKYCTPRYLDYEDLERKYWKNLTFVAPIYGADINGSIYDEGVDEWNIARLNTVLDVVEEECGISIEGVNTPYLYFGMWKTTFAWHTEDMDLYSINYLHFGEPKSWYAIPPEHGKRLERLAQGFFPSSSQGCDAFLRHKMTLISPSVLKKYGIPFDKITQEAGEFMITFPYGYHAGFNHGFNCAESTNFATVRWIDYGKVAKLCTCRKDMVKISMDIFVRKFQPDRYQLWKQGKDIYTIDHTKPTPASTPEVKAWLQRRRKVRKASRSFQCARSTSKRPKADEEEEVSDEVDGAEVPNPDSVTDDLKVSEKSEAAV
NR2E3 ag-1 = NR2E3 agonists in two-hybrid cells, primary screen, cell-based, luminescence, CHO-S, Gal4-NCOR/VP16-NR2E3; AID 602229, 2012; luciferase; inhibition of corepressor binding, % at 3.98 µM; actives 0.35% (n = 360,000);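 active = inhibition above the mean of all tested compounds plus 3 SD, cut at about 70% in these data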;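 also: 0% = DMSO with NR2E3 transfected cells and 100% = cells lacking NR2E3 construct; higher means lower luciferase signal from less NR2E3 corepressor binding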
PGE2 EP2 inh = human EP2 receptor antagonists, primary screen, TR-FRET cAMP, C6 glioma cells; Prostaglandin E2 receptor EP2 subtype (Homo sapiens), P43116; C6 glioma cells expressing human EP2; cells stimulated with saturating PGE2; inhibition, % at 25 µM; actives 0.52% (n = 260,000);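 active = percent inhibition above 40 after rounding to a whole number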;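 also: rat C6 glioma host cells with rolipram phosphodiesterase inhibitor present; the protocol text gives 20 µM as final concentration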
Furin inh = human furin inhibitors, primary screen, biochemical, fluorescence intensity; P09958; purified furin, fluorogenic substrate cleavage; inhibition, % at 20 µM or 30 µM; actives 0.061% (n = 220,000); AID 463115, 2010; in the data active = inhibition above about 25%
NR2E3 ag-2 = inhibitors of NR2E3-RetCOR corepressor binding, primary screen, NR2E3 agonist project, biochemical, TR-FRET, GST-NR2E3, biotin-RetCOR; inhibition of corepressor binding, % at 4.78 µM; actives 0.12% (n = 320,000); Photoreceptor-specific nuclear receptor (Homo sapiens), Q9Y5X4; AID 2300, 2010; 1536-well;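 active = percent inhibition above the cutoff of mean plus 3 SD of all tested compounds, set per screening campaign, cut at about 20% in these data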;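 also: 0% = DMSO wells and 100% = biotin wells as full block of FRET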
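System: GST-tagged NR2E3 plus biotinylated RetCOR corepressor; Buffer or medium: pH 7.5 Tris-based buffer; Probe or stimulus: RetCOR corepressor, biotinylated, 7 nM; Doses: compound at 4.8 µM, single dose; Schedule: 5 h incubation at 4 °C; Technique: time-resolved FRET; Evaluation: percent inhibition of TR-FRET ratio; Replication: one well per compound, singlicate testing.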
NR2E3 ag confirm = NR2E3 agonists, confirmation, biochemical, TR-FRET; shares compounds with NR2E3 ag-2; cell-free NR2E3 corepressor release, 5 h; activation (reported as inhibition), % at 3.98 µM; actives 39% (n = 360); AID 2379, 2010; in the data active = activation above about 20%
PPARg-NCOR2 ag = agonists of PPARg-NCOR2 corepressor interaction, counter-screen for NR2E3 agonist project, biochemical, TR-FRET | actives 45% (n = 360) | inhibition, % at 3.98 µM | TR-FRET PPARg-NCOR2 coregulator interaction | shares compounds with NR2E3 ag-2; in the data active = inhibition above about 20%;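 also: 0% = DMSO vehicle and 100% = wells without protein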
Active calls of the source: *; ? = inconclusive; . = no result shown.

SMILES | EP2 modulator | JMJD2C inh | NR2E3 ag-1 | PGE2 EP2 inh | Furin inh | NR2E3 ag-2 | NR2E3 ag confirm | PPARg-NCOR2 ag
N#Cc1ccc(Cl)cc1NC(=O)COC(=O)c1ccc2c(c1)OCCO2 | -6.1 | -0.5 | 3.8 | 10.9 | -9.7 | 35.5* | 38.6* | 40.7*
O=C(O[C@@H]1OC2COC(=O)c3cc(O)c(O)c(O)c3-c3c(cc(O)c(O)c3O)C(=O)O[C@@H]([C@H]1O)[C@@H]2O)c1cc(O)c(O)c(O)c1 | 30.6 | ? | -5.0 | 4.0 | -5.6 | 24.2* | 14.5 | -6.0
O=C1C=C(O)C(n2cncn2)C(c2ccc3c(c2)OCO3)C1 (stereo unspecified) | 40.5 | 6.2 | -14.6 | 6.8 | -23.5 | 23.7* | -7.7 | -2.4
CCN(CC)CCN(Cc1cc2cc3c(cc2[nH]c1=O)OCO3)C(=O)Nc1ccc(C)cc1 | -42.8 | . | . | 10.9 | . | . | . | .
Cc1cc(C)c2c(N)c(C(=O)Nc3ccccc3C(F)(F)F)sc2n1 | 16.4 | . | . | 14.4 | . | . | . | .
Cc1cc(-c2ccc(Cl)cc2)c(C#N)c(N)n1 | 13.6 | -3.8 | -32.9 | 50.6* | -8.7 | 38.9* | 26.3* | 25.7*
CCOC(=O)c1sc(NC(=O)CSc2nc(CC)nc3sc(C)c(C)c23)nc1C | 38.1 | . | . | 5.7 | . | . | . | .
Cc1cc(C(=O)OCC(=O)c2ccc(Br)s2)no1 | 25.4 | 8.0 | -10.2 | 27.0 | -5.6 | 24.8* | 5.6 | 14.0
COc1ccc(-c2ocnc2C(=O)N2CCN(C(C)=O)CC2)cc1OC | -7.5 | . | . | 4.7 | . | . | . | .
C=CCOc1ccc(/C(O)=C2\C(=O)C(=O)N(CCOC)C2c2cccnc2)cc1 (stereo unspecified) | 34.1 | 27.0 | 21.7 | 34.6 | -22.4 | 20.6* | 5.0 | 4.2
O=c1oc2cc(O)c(Cl)cc2c2ccccc12 | 61.4* | -4.9 | -11.1 | 28.5 | -1.0 | 51.6* | 45.8* | 47.8*
CCCCC1=CC2=C(c3ccco3)C(=O)C(C)(OC(=O)c3ccc(OC)cc3)C(=O)C2=CN1c1ccc(OC)cc1 (stereo unspecified) | 13.3 | 9.3 | -20.4 | 9.3 | -19.6 | 33.7* | -3.1 | 5.3
O=C(C1=C(O)C(=O)N(Cc2ccco2)C1c1cccnc1)c1cc2ccccc2o1 (stereo unspecified) | 53.3 | -17.0 | -19.1 | 46.9* | -23.2 | 38.0* | 42.7* | 42.0*
COc1ccc(CC(=O)N2CCCC(c3nc(C)ncc3-c3ccncc3)C2)cc1 (stereo unspecified) | -2.9 | . | . | . | . | . | . | .
COc1cccc(CNC(=O)CCCn2c(=S)[nH]c3cc4c(cc3c2=O)OCO4)c1 | . | -1.9 | -1.6 | . | . | 26.2* | 31.3* | 35.9*
S=c1nc(Cc2ccccc2)[nH]c2ccccc12 | . | -7.9 | -6.7 | . | . | 22.9* | -3.6 | 7.7
CN1CCNC(=O)C1CC(=O)N1CCC2(CC1)NC(=O)c1ccccc1O2 (stereo unspecified) | -29.8 | . | . | . | . | . | . | .
Cc1nn(-c2ccccc2)c2[nH]c(=O)c(CNCc3ccc(C(F)(F)F)cc3)cc12 | -39.1 | . | . | 17.3 | . | . | . | .
Nc1nc(N)nc(-c2ccccc2-c2nc(N)nc(N)n2)n1 | -20.0 | 5.2 | -9.5 | 2.1 | -8.7 | 3.3 | . | .
COc1ccc(CCNC(=O)c2sc3nc4ccc(C)cc4cc3c2N)cc1OC | -41.2 | . | . | 2.6 | . | . | . | .
COc1cc(/C=C2/C(=O)N(c3ccc([N+](=O)[O-])cc3)N=C2N2CCOCC2)ccc1O | -31.6 | -3.8 | 1.5 | 20.6 | 8.9 | 29.3* | -4.7 | 47.5*
CCOC(=O)CCCc1sc(N)nc1-c1[nH]c(=O)[nH]c1C | -7.3 | 3.8 | -15.9 | 0.0 | -10.0 | 47.9* | 11.8 | -2.6
Cc1cc(N2C(=O)C(O)=C(C(=O)c3cc4ccccc4o3)C2c2ccc(OC(C)C)cc2)no1 (stereo unspecified) | . | 6.9 | -54.9 | . | . | 11.3 | . | .
Cc1c(Br)c(=O)oc2c(C)c(O)ccc12 | 34.6 | -5.7 | 4.6 | 10.0 | -16.3 | 21.4* | 0.8 | 0.3
O=C(CSc1nc(C2CCCCC2)nc2ccccc12)N1CCOCC1 | -13.7 | . | . | 15.3 | . | . | . | .
SMILES | EP2 modulator | JMJD2C inh | NR2E3 ag-1 | PGE2 EP2 inh | Furin inh | NR2E3 ag-2 | NR2E3 ag confirm | PPARg-NCOR2 ag
CCOc1ccccc1NC(=O)CSc1nc(N)c(C#N)cc1C#N | 44.5 | 2.7 | 0.0 | 21.4 | -4.9 | 43.1* | 33.5* | 54.3*
Cc1c(Cl)c(-c2n[nH]c(=S)n2-c2ccc(F)cc2)nn1C | 32.0 | 35.7 | -10.2 | 16.8 | -21.3 | 20.8* | 14.8 | 17.4
O=C(c1n[nH]c(=O)c2ccccc12)N1C2CCC1CC(c1ccc(F)cc1)C2 (stereo unspecified) | -50.7 | . | . | 6.7 | . | . | . | .
Cc1nn(C)c(C)c1NS(=O)(=O)c1ccc(Cl)cc1 | . | 2.8 | -14.6 | . | . | 2.0 | . | .
O=C(O)CCCC[C@@H]1SC[C@@H]2NC(=O)N[C@@H]21 | . | 95.7* | 7.4 | 11.8 | . | 93.4* | 94.4* | 94.5*
CCC(CC)C(=O)N1CCC(Cn2nc(-c3ccc(OC)c(OC)c3)ccc2=O)CC1 | 35.7 | . | . | . | . | . | . | .
Cc1ccc(C(=O)C2=C(O)C(=O)N(Cc3cccnc3)C2c2ccc(OC(C)C)cc2)o1 (stereo unspecified) | . | -1.2 | 12.9 | . | . | 21.7* | 5.8 | 12.5
CCn1c(SCC(=O)Nc2ccccc2C)nnc1-c1ccccc1O | 14.2 | 1.8 | 24.5 | 4.5 | -12.3 | -0.2 | . | .
c1coc(-c2nc(-c3ccco3)c(-c3ccco3)nc2-c2ccco2)c1 | 27.5 | 8.9 | -2.2 | 13.1 | 9.6 | 41.7* | -3.0 | -4.5
CCCOc1cccc(C2C(C(=O)c3ccco3)=C(O)C(=O)N2CCCn2ccnc2)c1 (stereo unspecified) | . | -4.5 | -1.0 | . | . | 5.2 | . | .
O=C(Nc1ccc(Cl)cc1)C1COc2ccccc2O1 (stereo unspecified) | -41.6 | . | . | 8.8 | . | . | . | .
CCOC(=O)Nc1nnc(-c2ccccc2F)s1 | -72.3 | . | . | 11.2 | . | . | . | .
